Experiment: Toxicity liver stage against HepG2, at 10uM
Format: cell-based
Parameters: test concentration 10 uM, cell line HepG2-A16-CD81EGFP
Settings: human, HepG2-A16-CD81EGFP cells; read-out: INHIBITION
In short: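 Uninfected HepG2-A16-CD81EGFP cells, 3 × 10^3 per well, 1536-well, plated on prespotted compound at 10 μM final, parasite-free screening media added to match infected plates; puromycin 10 μM positive, DMSO 0.5% negative; run in parallel with 48 h PbLuc assay at 37 °C, 5% CO2; viability by CellTiter-Glo luminescence, normalized to controls.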

Structure (SMILES)	cytotoxicity at 10 µM
CCN(C(=O)CN1CCC(c2n[nH]c(C3CC3)n2)CC1)C1CC1	-2.07%
CC(NC(=O)Nc1ccc(-n2cncn2)cc1)C(=O)NC(C)(C)C (stereo not drawn)	3.92%
COC[C@@H]1CN(C)C(=O)[C@@H]2CCN(Cc3ccco3)CC[C@H]12	-6.13%
O=C(c1ccnnc1)N1CC[C@H](OCC2CC2)[C@@H]1Cc1ccncc1	-1.43%
CCOC(=O)c1sc(NC(=O)C(C)C)c(C#N)c1C	-15.9%
Cc1ccn(-c2ccccc2NCc2cccnc2)n1	0.508%
CC(C)N(C)Cc1cncc2c1CCN(C(=O)c1cccc(C#N)c1)C2	4.01%
Cn1cnc2cc(CCC(=O)Nc3nc[nH]n3)ccc21	4.44%
CCOCCOC(C)C(=O)NCc1cn2cc(Br)ccc2n1 (stereo not drawn)	-6.83%
O=C(COCC(F)(F)C(F)F)N1CCC(c2ncc[nH]2)CC1	-53.9%
CCCNC(=O)c1ccc(NC(=O)c2cccc(OCC)c2)cc1	-10.5%
COc1cncc(N2CCN(Cc3ccncc3Cl)CC2)n1	1.66%
Cc1nnc(CN(C)CC2CCCN2c2cccnn2)o1 (stereo not drawn)	-0.514%
CN(C)C(=O)CN1CC[C@H]2[C@H]1CCN2c1ncccn1	8.28%
Cc1nccc(CNC(=O)Nc2cc(C(F)(F)F)c[nH]c2=O)n1	-1.16%
O=c1c(CN2CC3CCCN3C[C@@H]2CCO)coc2ccc(Cl)cc12 (stereo partly drawn)	3.19%
O=C1CC[C@@H](C(=O)N2CCc3[nH]nc(COc4cccc(Cl)c4)c3C2)N1	-52.1%
CCCc1cc(C(=O)N(Cc2cccnc2)C[C@@H]2CCC(=O)N2)no1	6.82%
Cc1nn(C)cc1-c1cc(C(=O)N2CCc3ncc(Cl)cc3C2)on1	-4.96%
CC(=O)N1CCCN(CCCSc2ccccc2Cl)CC1	0.269%
c1ccc(-c2cnc(CN3CCCC3Cn3cccn3)o2)cc1 (stereo not drawn)	-13.6%
Cc1noc(C)c1C(=O)N1Cc2ncn(C)c2C(COCC2CC2)C1 (stereo not drawn)	-111%

Structure (SMILES)	cytotoxicity at 10 µM
COc1ccc(CN2CCCn3cnc(COCC4CC4)c3C2)cc1	11%
c1ccc(NCCn2cc(C3CCCNC3)nn2)cc1 (stereo not drawn)	5.44%
CCOC(C)C(=O)Nc1ccnn1-c1ccccc1C (stereo not drawn)	-7.89%
COCCc1nnc(NC(=O)Cc2ccccc2Cl)o1	-6.95%
CCS(=O)(=O)N1CCc2ccc(NC(=O)Nc3cccc(SC)c3)cc21	37.7%
Cn1cc(C[C@H]2[C@H](O)CCN2C(=O)c2ccsc2)cn1	-72.6%
CO[C@H]1CN(Cc2cccc(C#N)c2)[C@@H]2COC[C@H]12	-5.77%
O=C(C1CN(CC2CC2)CC12CCOCC2)N1CCCC1 (stereo not drawn)	7.28%
CCOC(=O)CSc1ccc(-c2nc(C)no2)cn1	-15.2%
O=C(O)CN1CCC(C(F)(F)F)CC1	17.2%
CNCc1cc(F)ccc1Oc1ccc(F)cc1F	-11%
COCc1nc(CNC2CCC3(CCNCC3)CC2)no1	-3.13%
Cc1nc(C)n(C2CCCN(C(=O)c3cn4cccnc4n3)C2)n1 (stereo not drawn)	-0.776%
O=C(CSCC1CC1)N1CCCC(c2nccn2Cc2ccccn2)C1 (stereo not drawn)	1.34%
Cc1cc(N(Cc2cccnc2)C2CC2)n2nc(C(F)(F)F)nc2n1	-1.95%
Cc1csc(CN2CCC[C@]3(C[C@@H](OCC4CC4)CO3)C2)n1	-134%
CC(NC(=O)N1CCN(c2nccs2)CC1)c1nncn1C (stereo not drawn)	-13.1%
CC(C)C1CN(Cc2nccn2C(C)C)CCC(=O)N1CC1CC1 (stereo not drawn)	-11%
CCC(O)c1nc2c([nH]1)CC(C)(C)CNC2=O (stereo not drawn)	9.55%
CC(C)(C)OC(=O)NCCNC(=O)c1ccc(-c2ccco2)[nH]c1=O	-13.1%
O=S(=O)(Nc1cnn(C2CCOCC2)c1)c1ccc(F)c(F)c1	6.04%
Cn1ccnc1NC[C@@H]1CCC[C@@H]2CN(Cc3cccnc3)C[C@@H]21	5.55%

Structure (SMILES)	cytotoxicity at 10 µM
COc1ccc(NS(=O)(=O)C=c2[nH]c(=O)n3cccc3c2=O)cc1Cl	-1.47%
COCCCC1CCCCN1S(=O)(=O)c1cccc(C#N)c1 (stereo not drawn)	-133%
CN(C)c1nc(N)nc(CN2CCCC2c2ccsc2)n1 (stereo not drawn)	-19.6%
CCOCC(=O)N1CC[C@H]2OCC[C@@H](c3nnc(C)o3)[C@H]2C1	12%
O=C(N1CCc2ccccc2CC1)C1(O)Cc2ccccc2C1	10.8%
Cc1cncc(C2CCCN(C(=O)c3cn(C)nc3C)C2)n1 (stereo not drawn)	-7.91%
COc1ccccc1CN(Cc1nc(CC(C)C)no1)C1CC1	4.93%
CC(C)Oc1ncccc1CNC(=O)N1CCC(C(N)=O)C1 (stereo not drawn)	-6.08%
CC(C)=CCN1CC2(CCN(C(=O)CCn3ccnc3C)CC2)CC1=O	-6.3%
CN(C)S(=O)(=O)N1CCOCC1CC(=O)NCCOc1ccccc1 (stereo not drawn)	2.38%
COCCN1CC[C@H]2CN(c3cc(OC)ncn3)C[C@@H]2C1=O	10.3%
O=C(CCc1ccccc1)N1CCCC(c2n[nH]c3nccnc23)C1 (stereo not drawn)	20.9%
CC(C)CC(=O)N1CC[C@H]2C[C@H](c3nccs3)O[C@@H]2C1	-0.966%
Cn1c(CN2CCCC(Cn3cc(CCO)nn3)C2)cc2ccccc21 (stereo not drawn)	-0.849%
O=C1C[C@@H]2CC[C@H](CN1)N2C(=O)CCCc1ccc(Cl)cc1	-7.05%
COc1cc(CNC(=O)Nc2nnc(C(F)(F)F)s2)ccc1O	-2.83%
CCCN1C[C@@H]2CC[C@H]1CN(c1nnc(C(C)C)s1)C2	-11.4%
Cc1ccc(CC(=O)N2CCCC(c3ccn[nH]3)C2)cn1 (stereo not drawn)	0.691%
CC(C)n1cnnc1CN(C)Cc1ccc(CN(C)S(C)(=O)=O)o1	-1.31%
Cc1ccc(C(=O)NCCCC2(C3OCCO3)CCOCC2)cc1C	1.48%
Cc1cnc(N2C[C@H]3CCN(CC4CC4)C[C@H]3C2)nc1	6.34%
Cc1cc(CN2CCC(C(=O)O)(n3ccc(-c4ccco4)n3)CC2)on1	-131%

Structure (SMILES)	cytotoxicity at 10 µM
COC(=O)c1cccn1C1CCN(CC(=O)NC2CCCCC2)CC1	-8.21%
COc1cc(C2SCC(=O)Nc3ccsc32)cc(OC)c1OC (stereo not drawn)	-1.88%
O=C(NCc1nnc2n1CCCCC2)N(Cc1ccncc1)C1CC1	9.66%
COC(=O)c1cccc(CN(C)Cc2ncnn2C)c1C#N	-4.23%
CCOCC(O)CN1CCN(C(=O)c2ccc(OC)cc2F)CC1 (stereo not drawn)	-11.9%
CN(C)S(=O)(=O)NC1CC(=O)N(c2ccccc2Cl)C1 (stereo not drawn)	3.57%
Cc1csc2ncc(-c3ccnc(N4CCC[C@@H]4CO)n3)c(=O)n12	-11.3%
COCCN1CCN(C(=O)N2CCCC2)Cc2ccc(C)nc21	-65.5%
Nc1cc2c(nn1)CCN(C(=O)c1ccc(-c3ccco3)[nH]c1=O)C2	-3.73%
CCCc1cc(C(=O)N2C[C@H]3CC=C(C)C[C@H]3C2)ccn1	0.782%
CCn1nc(C)c(NC(=O)c2cc(NC(=O)C3CC3)n(C)n2)c1C	-0.916%
Cc1c(C)n(-c2ccccn2)c2nc3c(c(N)c12)CCCCC3	6.1%
C=c1ncsc1=C1NN=C(C2CCCN2C(=O)c2ccn(CC)n2)O1 (stereo not drawn)	-7.82%
CSc1cccc(CN(C)C(=O)Cn2ncc(N3CCCC3)cc2=O)c1	-2.01%
O=C(NCc1cc(-c2ccccc2)no1)NCC1CCCO1 (stereo not drawn)	-3.01%
CN(C)S(=O)(=O)N1CC[C@]2(O)CCN(Cc3cccc(F)c3)C[C@@H]2C1	-5.16%
CC(C)(C)c1n[nH]c(C2CN(C(=O)CCc3cscn3)CCO2)n1 (stereo not drawn)	-17.3%
Cc1ccccc1C(=O)N1C[C@@H]2CCN(c3cccnc3)C[C@@H]2C1	-76.3%
O=C(Cc1ccsc1)N1CCn2cc(CN3CCCC3)nc2C1	-14.2%
CCCn1ccnc1CN1CCCC(O)(CN(C)C)CC1 (stereo not drawn)	1.33%
O=S(=O)(Cc1nc(C2CC2)no1)c1cc(F)ccc1F	7.81%
CS(=O)(=O)NC[C@@H]1OC[C@H]2CN(Cc3ccccc3)CC[C@H]21	4.82%

Structure (SMILES)	cytotoxicity at 10 µM
OC1CN(Cc2cccc(N3CCOCC3)c2)Cc2ccccc21 (stereo not drawn)	-3.15%
CC(C)N(C)Cc1cn2c(n1)CN(C(=O)Cc1ccccc1)CC2	-135%
O=C(c1ccccn1)N1Cc2ccccc2OC2(CCOCC2)C1	-12.9%
CNC(=O)[C@@H]1C[C@H]2CN(Cc3ccc(C)o3)C[C@H]2N1C(C)=O	-103%
CCn1ccnc1CN1CCCN(C(=O)c2cnn(C)c2)CC1	-7.25%
CSc1ccc(NC(=O)COCc2ccccc2)nc1	7.01%
CO[C@H]1CN(C(C)C)C[C@@H]1NC(=O)Nc1ccc2oc(C)cc2c1	0.0448%
Cc1ccc2cc(CN(C)Cc3ccncn3)c(=O)[nH]c2c1	10.3%
COCCNC(=O)[C@H]1C[C@@H]2CCN(c3ncccn3)C[C@H]2O1	-17.1%
CCCN(C)C(=O)c1cc(Br)cc(S(=O)(=O)N2CCOCC2)c1F	6.83%
OCCN(Cc1ccccc1)Cc1ccsc1	4.7%
N#Cc1ccccc1CN(CCO)Cc1ccsc1	18.4%
COC(=O)Cn1c(C)cc(=O)c2cc(F)ccc21	2.63%
O=S(=O)(NCc1cc2n(n1)CCNC2)c1ccc(OC(F)(F)F)cc1	11.5%
CC(C)NC(=O)Nc1ccccc1CN1CCOCC1	4.89%
O=C(c1ccno1)N1CCO[C@]2(CCC[C@@H]2COCc2ccncc2)C1	10.2%
Cc1cc2ncc(CN(C)C)c(C3CCN(C)CC3)n2n1	-1.19%
NC(=O)NC(=O)CCN1CCCN(c2nccs2)CC1	11.1%
O=C(c1cnccn1)N1CC[C@H]2C[C@@H](c3ccncn3)O[C@@H]2C1	-78.5%
COCCNC(=O)Cn1cc2c(n1)c(C)nn2C	4.6%
